CHT PAM = CHT positive allosteric modulators, primary screen, cell-based, membrane potential dye, choline EC20; B-score at 10 µM; AID 488977, 2010; High affinity choline transporter 1 (Homo sapiens), Q9GZV3; actives 0.49% (n = 310,000); CHT-expressing cells; hits give high values; LV-AA mutant CHT in HEK293 cells;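 active = initial fluorescence not abnormally high and integrated response B-score, plate-corrected, over 3 SD above library mean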
CHT inh = inhibitors of human choline transporter CHT | B-score at 10 µM | actives 0.86% (n = 310,000) | CHT-expressing cells, membrane potential dye, choline response; hits give low values | AID 488975, 2010;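 active = B-score over 3 SD under the library average, and starting fluorescence ratio not unusually high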;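 note: choline stimulus applied at its EC90 after an EC20 pre-addition; B-score computed on integrated fluorescence ratio after choline addition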
DSG3 Ab inh = inhibitors of pemphigus antibody binding to DSG3, primary screen, biochemical, bead-based, flow cytometry, scFv-GFP; DSG3-coupled beads, scFv-anti-DSG3-GFP binding; hits give low values; binding (percent of control), % at 10 µM; AID 588358, 2011; actives 0.48% (n = 310,000); Desmoglein-3 (Homo sapiens), P32926;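 active = binding more than 3 SD below its plate's average and above zero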;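 note: hits lower antibody fragment binding to DSG3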
T cell modulator = modulators of CD8 T cell-vesicle binding, primary screen, mouse 2C CD8+ T cells, flow cytometry; 2C CD8+ T cell-vesicle binding; hits give low values; response (vesicle binding), % at 7 µM; actives 0.068% (n = 330,000); AID 2052, 2009;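 active = response, share of CD8 T cells binding vesicles, and their 90th percentile fluorescence all below set limits, cut at about 80% in these data, passing the limit was not always enough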;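 note: values below 100% mean blocked vesicle binding to the CD8+ T cells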
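Test system: purified 2C TCR transgenic mouse naive CD8+ T cells. Probe or stimulus: QL9-peptide-loaded Drosophila micro-vesicles bearing Ld, ICAM-1 and B7-1. Incubation: binding step 1.5 h, 37 °C, antibody labelling 20 min, ice. Measured by: flow cytometry of vesicle-bound cells.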
pCIP destab = p/CIP-EGFP fusion destabilizers, primary screen, fluorescence, F442A cells | Q05BA5 | 16 h | decrease of EGFP signal, % at 10 µM | actives 0.01% (n = 290,000) | AID 1984, 2009;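 active = EGFP signal decrease of at least 30% at 10 µM or well 3 SD below plate mean, unless failing retest; inactive = the rest, including hits failing retest or dose response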
GPR7 antagonist = GPR7 receptor antagonists, primary screen, cell-based, fluorescence, single concentration. Neuropeptides B/W receptor type 1 (Homo sapiens), P48145. inhibition, % at 4.4 µM. actives 1.1% (n = 290,000). GPR7-expressing cells, fluorescence antagonist assay; in the data active = inhibition above about 16%, passing the limit was not always enough;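 note: cells stimulated with the agonist NPW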
Target sequence (P48145 whole entry, looked up): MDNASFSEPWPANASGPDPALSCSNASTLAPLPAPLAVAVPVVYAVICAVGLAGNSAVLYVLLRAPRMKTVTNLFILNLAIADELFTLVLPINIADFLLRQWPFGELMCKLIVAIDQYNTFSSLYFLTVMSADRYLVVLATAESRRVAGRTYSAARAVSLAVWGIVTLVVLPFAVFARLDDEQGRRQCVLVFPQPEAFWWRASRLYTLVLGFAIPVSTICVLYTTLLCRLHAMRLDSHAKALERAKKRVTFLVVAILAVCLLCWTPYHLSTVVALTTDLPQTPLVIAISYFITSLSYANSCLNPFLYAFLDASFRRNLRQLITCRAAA
GPR7 antag conf = GPR7 receptor antagonists, confirmation, cell-based, fluorescence, single concentration. GPR7-expressing cells, calcium fluorescence antagonist mode. shares compounds with GPR7 antagonist. inhibition, % at 4.4 µM. actives 52% (n = 2,400). AID 1952, 2009; in the data active = inhibition above about 24%;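 note: stimulated with the GPR7 agonist NPW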
MCHR1 antagonist = MCHR1 antagonists in cells, counter-screen for GPR7 antagonist project, cell-based, fluorescence, human | AID 2148, 2009 | actives 62% (n = 2,400) | MCHR1-expressing cells, fluorescence antagonist assay | inhibition, % at 4.4 µM | shares compounds with GPR7 antagonist; in the data active = inhibition above about 22%
Large screens that a line does not name were inactive (follow-up assays come after a bar, where shown). This is a sample that favours compounds with a hit; in the whole collection about 2.3% have one here.

COC(=O)C1=C(C)N(Cc2ccccc2)C(=NCc2ccccc2)N[C@H]1c1ccccc1	none (no result: CHT PAM, CHT inh, pCIP destab, GPR7 antagonist)
Cc1ccc2ncnc(NCCC(=O)O)c2c1	none
Cc1ccc2oc(=O)n(CC(=O)c3ccc(F)cc3)c2c1	GPR7 antagonist 24.6 (no result: DSG3 Ab inh) | GPR7 antag conf inactive | MCHR1 antagonist inactive
CN(Cc1ccc(N(C)C)cc1)C(=O)c1cc2ccccc2o1	GPR7 antagonist 40.9 | GPR7 antag conf inactive | MCHR1 antagonist 26.2
CCSc1nnc(NC(=O)CN2C(=O)N(C)C3(CCCCC3)C2=O)s1	none (no result: CHT PAM, CHT inh, T cell modulator, pCIP destab, GPR7 antagonist)
Cc1cc(N2CCCCC2)nc2ccccc12	none
O=C(NCC1CCCO1)C1CCCN(S(=O)(=O)c2cccc(C(F)(F)F)c2)C1 (centres undefined)	GPR7 antagonist 24.0 | GPR7 antag conf inactive | MCHR1 antagonist inactive
COCCN(C(=O)c1ccc(C)c(S(=O)(=O)N2CCOCC2)c1)c1c(N)n(CC(C)C)c(=O)[nH]c1=O	none (no result: CHT PAM, CHT inh, T cell modulator, pCIP destab, GPR7 antagonist)
O=C(Cc1ccc([N+](=O)[O-])cc1)OCc1ccc([N+](=O)[O-])cc1	GPR7 antagonist 43.8 | GPR7 antag conf 29.0 | MCHR1 antagonist 63.6
Cc1ccc(C(=O)c2ccc([N+](=O)[O-])cc2)cc1C	none
Cc1cc(OCC(=O)Nc2ccncc2)cc(C)c1Cl	GPR7 antagonist 28.8 | GPR7 antag conf 36.4 | MCHR1 antagonist 59.9
COCCNC(=O)c1ccc(CSc2nc3ccccc3s2)cc1	GPR7 antagonist 31.1 | GPR7 antag conf inactive | MCHR1 antagonist 28.4
CCCCN1C(=O)C(NC(C)=O)c2cc(Br)ccc21 (centres undefined)	GPR7 antagonist 52.6 | GPR7 antag conf 26.1 | MCHR1 antagonist inactive
[O-][n+]1ccc(CC(O)(C(F)(F)F)C(F)(F)F)cc1	none (no result: CHT PAM, CHT inh, T cell modulator, pCIP destab, GPR7 antagonist)
COc1ccc(CNC(=O)CNC(C)c2ccc(F)cc2)cc1 (centres undefined)	none
CC(C(=O)Nc1ccc2c(c1)OCCO2)c1ccc([N+](=O)[O-])cc1 (centres undefined)	GPR7 antagonist 47 | GPR7 antag conf 70 | MCHR1 antagonist 51
Cc1cccc(-n2c(SCC(=O)c3c(N)n(C4CC4)c(=O)[nH]c3=O)nnc2N2CCOCC2)c1	none (no result: CHT PAM, CHT inh, DSG3 Ab inh, pCIP destab, GPR7 antagonist)
c1ccc(Cc2ccc(OCCCNC3CCCC3)cc2)cc1	none (no result: DSG3 Ab inh)
c1ccc(-c2ccc(OCCCNC3CCCC3)cc2)cc1	GPR7 antagonist 21.3 | GPR7 antag conf inactive | MCHR1 antagonist inactive
C=C(NC(=O)C(=C)NC(=O)c1csc(C2=NC3c4csc(n4)C4NC(=O)c5csc(n5)C([C@@](C)(O)C(C)O)NC(=O)C5CSC(=N5)/C(=C\C)NC(=O)C(C(C)O)NC(=O)c5csc(n5)[C@]3(CC2)NC(=O)C(C)NC(=O)C(=C)NC(=O)C(C)NC(=O)C(C(C)CC)NC2C=Cc3c(C(C)O)cc(nc3C2O)C(=O)OC4C)n1)C(N)=O (some centres undefined)	none (no result: DSG3 Ab inh, pCIP destab, GPR7 antagonist)
O=C(NC1CC1)c1cccc(NC(=O)C2CCN(S(=O)(=O)c3cccc(C(F)(F)F)c3)CC2)c1	none (no result: CHT PAM, CHT inh, T cell modulator, pCIP destab, GPR7 antagonist)
O=C(CC1Sc2ccccc2NC1=O)Nc1cccc(C(=O)O)c1 (centres undefined)	GPR7 antagonist 21.0 | GPR7 antag conf inactive | MCHR1 antagonist inactive
CCC(=O)NC(=S)Nc1cccc(NC(=O)c2ccc(Cl)cc2Cl)c1	none (no result: DSG3 Ab inh)
CCOC(=O)C1(P(=O)(c2ccc(Cl)cc2)c2ccc(Cl)cc2)CCC1	GPR7 antagonist 25.0 | GPR7 antag conf inactive | MCHR1 antagonist inactive
COC(C(=O)Nc1ccnn1C1CCN(C(=O)c2ccc(C=O)cc2)CC1)c1ccccc1 (centres undefined)	none
CN1CCC(NC(=O)c2cc(-c3cccc(Br)c3)nc3ccccc23)CC1	GPR7 antagonist 42 | GPR7 antag conf 37 | MCHR1 antagonist 32
O=C(CSc1ccc2c(c1)OCCO2)NCc1ccccc1	none
CCN(c1ccccc1)S(=O)(=O)c1ccc(C(=O)N(CCCN(C)C)c2nc3c(C)cccc3s2)cc1	GPR7 antagonist 28.6 | GPR7 antag conf 53.4 | MCHR1 antagonist 52.1
O=C(O)c1cc(-n2nnnc2SCc2ccc([N+](=O)[O-])cc2)ccc1Cl	none
COc1ccccc1NS(=O)(=O)c1cc(C(=O)NCc2cccnc2)ccc1C	none (no result: pCIP destab, GPR7 antagonist)
O=C(CSc1ncccn1)NC(=O)NC1CCCC1	none (no result: CHT PAM, CHT inh, T cell modulator, pCIP destab, GPR7 antagonist)
COc1ccc(OC)c(NS(=O)(=O)c2c(C(=O)N3CCCCCC3)c(C)n(C)c2C)c1	GPR7 antagonist 44.6 | GPR7 antag conf 27.8 | MCHR1 antagonist inactive
CCOC(=O)c1cc2c(c(CCO)n1)[C@H](CCO)N(S(=O)C(C)(C)C)C2 (some centres undefined)	none (no result: CHT PAM, CHT inh, T cell modulator, pCIP destab, GPR7 antagonist)
O=C(CSc1ccc2c(c1)OCCO2)NCC1CCCO1 (centres undefined)	GPR7 antagonist 27 | GPR7 antag conf inactive | MCHR1 antagonist inactive
CCOC(=O)N1CCN(Cc2cn[nH]c2-c2ccc(-c3ccccc3)cc2)CC1	GPR7 antagonist 24.7 | GPR7 antag conf inactive | MCHR1 antagonist inactive
CCOC(=O)N1CCN(S(=O)(=O)c2ccc(C(=O)N(CCCN(C)C)c3nc4ccc(CC)cc4s3)cc2)CC1	GPR7 antagonist 28.2 | GPR7 antag conf 39.4 | MCHR1 antagonist inactive
Cc1nnc(NC(=O)CSc2ccc3nnc(-c4ccccn4)n3n2)s1	none
Nc1ccccc1C#CC(=O)c1ccccc1	GPR7 antagonist 37.4 | GPR7 antag conf 70.9 | MCHR1 antagonist 35.6
O=C(O)Cc1ccc(S(=O)(=O)N2CCCC2)s1	none (no result: CHT PAM, CHT inh, pCIP destab, GPR7 antagonist)
CCc1cc(-c2cnnn2Cc2ccccc2)ccc1-c1cn(CC(C)C)nn1	none (no result: CHT PAM, CHT inh, T cell modulator, pCIP destab, GPR7 antagonist)
COc1ccc(CN(CCC(c2ccccc2)C2CCOC(C)(C)C2)C(C)=O)cc1 (centres undefined)	GPR7 antagonist 23.7 | GPR7 antag conf inactive | MCHR1 antagonist 26.2
Cc1ccccc1OC(C)C(=O)N1CCC(Cc2ccccc2)CC1 (centres undefined)	GPR7 antagonist 28 (no result: DSG3 Ab inh) | GPR7 antag conf inactive | MCHR1 antagonist 36
C[C@@H]1CN([C@H](C)CO)C(=O)CCCn2cc(nn2)CO[C@H]1CN(C)S(=O)(=O)c1cccc(F)c1	none (no result: CHT PAM, CHT inh, T cell modulator, pCIP destab, GPR7 antagonist)
COc1ccc(C(=O)NCCCC2CCCC2)cc1OC1CCN(C(C)C)CC1	none (no result: CHT PAM, CHT inh, T cell modulator, pCIP destab, GPR7 antagonist)

Assay outcomes: PubChem BioAssay, several laboratories
